Experimental data: ChEMBL document CHEMBL1157649, “Cytotoxic 2-benzylidene-6-(nitrobenzylidene)cyclohexanones which display substantially greater toxicity for neoplasms than non-malignant cells” (Bioorg Med Chem, 2010)
The source made the active and inactive calls. The calls are words filed in the database; no cut-off is given here.

What was measured:
HSC-2 [1] = test: Selectivity index, ratio of CC50 for human normal cells to CC50 for human HSC2 cells; assay type: functional
Outline: (§1)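 The index is the average CC50 toward the three normal cell types (HGF, HPC, HPLF) divided by the CC50 toward the indicated malignant line.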

[2] = Cytotoxicity against human HPLF cells after 24 hrs; assay type: cell-based; conditions: hplf, 24 h
Outline: (§2)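 Cells (HGF gingival fibroblasts, HPC pulp cells, HPLF periodontal ligament fibroblasts, HSC-2 and HSC-4 squamous carcinoma, HL-60 promyelocytic leukemia) were exposed to graded concentrations for 24 h, up to a maximum of 400 μM. CC50 is the concentration reducing viable cell number by 50%, taken from dose–response curves. Values are from duplicate determinations differing by less than 5%.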

HL-60 [3] = test: Induction of apoptosis in human HL60 cells assessed as caspase-3 activation; assay type: functional, cell-based
Outline: (§3)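 HL-60 and HSC-2 cells were incubated with compound for 5 h, then caspase-3 activation was measured. The positive control was UV irradiation (6 J/m²/min for 1 min) followed by 3 h incubation. Bars show mean ± SD, n = 3.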

Mus musculus [4] = test: Toxicity in mouse assessed as induction of mortality at 30 to 300 mg/kg, ip; assay type: organism-based; design: dose 30-300 mg/kg, route intraperitoneal; conditions: in vivo
HSC-4 [5] = test: Cytotoxicity against human HSC4 cells after 24 hrs; assay type: functional; conditions: HSC-4, 24 h; outline: as §2
HL-60 [6] = test: Selectivity index, ratio of CC50 for human normal cells to CC50 for human HL60 cells; assay type: functional; outline: as §1
[7] = Partition coefficient, log P of the compound; assay type: physicochemical; conditions: octanol/water
[8] = Cytotoxicity against human HGF cells after 24 hrs; assay type: cell-based; conditions: hgf, 24 h; outline: as §2
[9] = Cytotoxicity against human HPC cells after 24 hrs; assay type: cell-based; conditions: hpc, 24 h; outline: as §2
HSC-2 [10] = test: Induction of apoptosis in human HSC2 cells assessed as caspase-3 activation; assay type: functional, cell-based; outline: as §3
HSC-4 [11] = test: Selectivity index, ratio of CC50 for human normal cells to CC50 for human HSC4 cells; assay type: functional; outline: as §1
HL-60 [12] = test: Cytotoxicity against human HL60 cells after 24 hrs; assay type: functional; conditions: HL-60, 24 h; outline: as §2
HSC-2 [13] = test: Induction of internucleosomal DNA fragmentation in human HSC2 cells after 6 hrs; assay type: functional, cell-based
Outline: (§4)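 HL-60 and HSC-2 cells were incubated with compound for 6 h. Internucleosomal DNA fragmentation was then examined against a DNA molecular-weight marker.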

HL-60 [14] = test: Induction of internucleosomal DNA fragmentation in human HL60 cells after 6 hrs; assay type: functional, cell-based; outline: as §4
HSC-2 [15] = test: Cytotoxicity against human HSC2 cells after 24 hrs; assay type: functional; conditions: HSC-2, 24 h; outline: as §2
Mus musculus [16] = species on record: Mus musculus; test: Toxicity in mouse; assay type: organism-based; conditions: in vivo
Outline: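 Neurotoxicity was recorded as the number of affected mice per number treated at each dose. Testing was run under National Institute of Neurological Disorders and Stroke screening protocols.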

Mus musculus [17] = test: Neurotoxicity in mouse assessed at 30 to 300 mg/kg, ip after 4 hrs; assay type: toxicity, organism-based; design: dose 30-300 mg/kg, route intraperitoneal; conditions: in vivo
Outline: (§5)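 Mice received 30, 100 or 300 mg/kg intraperitoneally and were examined at 0.5 and 4 h for mortality and neurological deficit, following NINDS screening protocols. Results were recorded as the number of mice showing a deficit over the number treated per dose.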

Mus musculus [18] = test: Neurotoxicity in mouse assessed at 30 to 300 mg/kg, ip after 0.5 hrs; assay type: toxicity, organism-based; design: dose 30-300 mg/kg, route intraperitoneal; conditions: in vivo; outline: as §5

| Compound | Selectivity Index (HSC-2 [1]) | CC50 [2] | Activity (HL-60 [3]) | Activity (Mus musculus [4]) | CC50 (HSC-4 [5]) | Selectivity Index (HL-60 [6]) | logP [7] | CC50 [8] | CC50 [9] | Activity (HSC-2 [10]) | Selectivity Index (HSC-4 [11]) | CC50 (HL-60 [12]) | Activity (HSC-2 [13]) | Activity (HL-60 [14]) | CC50 (HSC-2 [15]) | Activity (Mus musculus [16]) | Activity (Mus musculus [17]) | Activity (Mus musculus [18]) |
| --- | --- | --- | --- | --- | --- | --- | --- | --- | --- | --- | --- | --- | --- | --- | --- | --- | --- | --- |
| O=C1/C(=C/c2ccc(Cl)cc2)CCC/C1=C\c1ccccc1[N+](=O)[O-] | >108 | > 400 µM | Active | Non-toxic | 6.1 µM | >53 | 5.38 | > 400 µM | 400 µM | inactive | >66 | 7.6 µM | inactive | Active | 3.7 µM |  |  |  |
| N[C@@H](Cc1ccc(N(CCCl)CCCl)cc1)C(=O)O |  |  |  |  |  |  |  |  |  |  |  |  |  |  |  | 4 mg/kg |  |  |
| Cc1ccc(/C=C2\CCC/C(=C\c3cccc([N+](=O)[O-])c3)C2=O)cc1 | >20 | > 400 µM |  | Non-toxic | 45 µM | >8.7 | 5.35 | > 400 µM | 192 µM |  | >7.4 | 38 µM |  |  | 17 µM |  | Non-toxic | Non-toxic |
